Experimental data taken from ChEMBL document CHEMBL4689842, “EUbOPEN Chemogenomics Library wave 1” (2021).

Test system: HEK-293T
Test: Multiplex assay against HEK293T;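 on Population Tubulin-Different-Phenotype (%): share of the cells with healthy nuclei that show this phenotype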
Assay type: toxicity, cell-based
Details: human
Procedure, shortened: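 On a CQ1 microscope at 37°C and 5% CO2, live cells were imaged after compound addition. They had been stained at seeding with Hoechst33342, BioTracker Green Microtubule Cytoskeleton Dye, MitoTracker Red and Annexin V Alexa Fluor 680. CellPathfinder machine-learning gating assigned cells to Hoechst high-intensity objects or normal cells, normal cells to healthy, pyknosed or fragmented nuclei, and pyknosed cells to mitotic or apoptotic. Tubulin, mitochondrial-mass and membrane-permeability phenotypes are per cents of healthy-nucleus cells.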

[1] = 12 h, 1 µM, compound concentration 1 uM, replicate 1
[2] = 12 h, 1 µM, compound concentration 1 uM, replicate 2
[3] = 12 h, 10 µM, compound concentration 10 uM, replicate 1
[4] = 12 h, 10 µM, compound concentration 10 uM, replicate 2
[5] = 24 h, 1 µM, compound concentration 1 uM, replicate 1
[6] = 24 h, 1 µM, compound concentration 1 uM, replicate 2
[7] = 24 h, 10 µM, compound concentration 10 uM, replicate 1
[8] = 24 h, 10 µM, compound concentration 10 uM, replicate 2
[9] = 48 h, 1 µM, compound concentration 1 uM, replicate 1
[10] = 48 h, 1 µM, compound concentration 1 uM, replicate 2
[11] = 48 h, 10 µM, compound concentration 10 uM, replicate 1
[12] = 48 h, 10 µM, compound concentration 10 uM, replicate 2

CCC(=O)O[C@]1(C(=O)SCF)[C@H](C)C[C@H]2[C@@H]3C[C@H](F)C4=CC(=O)C=C[C@]4(C)[C@@]3(F)[C@@H](O)C[C@@]21C [FLUTICASONE PROPIONATE]
Population Apoptotic (%) [1]: 51% | Population Fragmented Nuclei (%) [1]: 10% | Population Healthy Nuclei (%) [1]: 33% | Population Hoechst High Intensity Objects (%) [1]: 11% | Population Membrane Permeable-Phenotype (%) [1]: 0% | Population Mitochondria Different-Phenotype (%) [1]: 87% | Population Mitotic Cells (%) [1]: 48% | Population Normal (%) [1]: 88% | Population Pyknosed Nuclei (%) [1]: 56% | Population Tubulin-Different-Phenotype (%) [1]: 52% | Total Cell Count [1]: 253 | Population Apoptotic (%) [2]: 9% | Population Fragmented Nuclei (%) [2]: 4% | Population Healthy Nuclei (%) [2]: 46% | Population Hoechst High Intensity Objects (%) [2]: 2% | Population Membrane Permeable-Phenotype (%) [2]: 7% | Population Mitochondria Different-Phenotype (%) [2]: 13% | Population Mitotic Cells (%) [2]: 90% | Population Normal (%) [2]: 97% | Population Pyknosed Nuclei (%) [2]: 48% | Population Tubulin-Different-Phenotype (%) [2]: 19% | Total Cell Count [2]: 273 | Population Apoptotic (%) [3]: 68% | Population Fragmented Nuclei (%) [3]: 11% | Population Healthy Nuclei (%) [3]: 32% | Population Hoechst High Intensity Objects (%) [3]: 15% | Population Membrane Permeable-Phenotype (%) [3]: 1% | Population Mitochondria Different-Phenotype (%) [3]: 89% | Population Mitotic Cells (%) [3]: 31% | Population Normal (%) [3]: 84% | Population Pyknosed Nuclei (%) [3]: 56% | Population Tubulin-Different-Phenotype (%) [3]: 78% | Total Cell Count [3]: 203 | Population Apoptotic (%) [4]: 25% | Population Fragmented Nuclei (%) [4]: 4% | Population Healthy Nuclei (%) [4]: 27% | Population Hoechst High Intensity Objects (%) [4]: 6% | Population Membrane Permeable-Phenotype (%) [4]: 8% | Population Mitochondria Different-Phenotype (%) [4]: 54% | Population Mitotic Cells (%) [4]: 74% | Population Normal (%) [4]: 93% | Population Pyknosed Nuclei (%) [4]: 68% | Population Tubulin-Different-Phenotype (%) [4]: 60% | Total Cell Count [4]: 187 | Population Apoptotic (%) [5]: 59% | Population Fragmented Nuclei (%) [5]: 10% | Population Healthy Nuclei (%) [5]: 41% | Population Hoechst High Intensity Objects (%) [5]: 17% | Population Membrane Permeable-Phenotype (%) [5]: 6% | Population Mitochondria Different-Phenotype (%) [5]: 68% | Population Mitotic Cells (%) [5]: 40% | Population Normal (%) [5]: 82% | Population Pyknosed Nuclei (%) [5]: 48% | Population Tubulin-Different-Phenotype (%) [5]: 40% | Total Cell Count [5]: 273 | Population Apoptotic (%) [6]: 7% | Population Fragmented Nuclei (%) [6]: 3% | Population Healthy Nuclei (%) [6]: 67% | Population Hoechst High Intensity Objects (%) [6]: 1% | Population Mitochondria Different-Phenotype (%) [6]: 12% | Population Mitotic Cells (%) [6]: 92% | Population Normal (%) [6]: 98% | Population Pyknosed Nuclei (%) [6]: 29% | Population Tubulin-Different-Phenotype (%) [6]: 22% | Total Cell Count [6]: 322 | Population Apoptotic (%) [7]: 61% | Population Fragmented Nuclei (%) [7]: 15% | Population Healthy Nuclei (%) [7]: 33% | Population Hoechst High Intensity Objects (%) [7]: 15% | Population Membrane Permeable-Phenotype (%) [7]: 0% | Population Mitochondria Different-Phenotype (%) [7]: 80% | Population Mitotic Cells (%) [7]: 38% | Population Normal (%) [7]: 84% | Population Pyknosed Nuclei (%) [7]: 50% | Population Tubulin-Different-Phenotype (%) [7]: 67% | Total Cell Count [7]: 237 | Population Apoptotic (%) [8]: 44% | Population Fragmented Nuclei (%) [8]: 11% | Population Healthy Nuclei (%) [8]: 44% | Population Hoechst High Intensity Objects (%) [8]: 3% | Population Membrane Permeable-Phenotype (%) [8]: 8% | Population Mitochondria Different-Phenotype (%) [8]: 43% | Population Mitotic Cells (%) [8]: 55% | Population Normal (%) [8]: 96% | Population Pyknosed Nuclei (%) [8]: 44% | Population Tubulin-Different-Phenotype (%) [8]: 53% | Total Cell Count [8]: 226 | Population Apoptotic (%) [9]: 50% | Population Fragmented Nuclei (%) [9]: 14% | Population Healthy Nuclei (%) [9]: 50% | Population Hoechst High Intensity Objects (%) [9]: 14% | Population Membrane Permeable-Phenotype (%) [9]: 2% | Population Mitochondria Different-Phenotype (%) [9]: 34% | Population Mitotic Cells (%) [9]: 50% | Population Normal (%) [9]: 85% | Population Pyknosed Nuclei (%) [9]: 35% | Population Tubulin-Different-Phenotype (%) [9]: 28% | Total Cell Count [9]: 348 | Population Apoptotic (%) [10]: 9% | Population Fragmented Nuclei (%) [10]: 4% | Population Healthy Nuclei (%) [10]: 81% | Population Hoechst High Intensity Objects (%) [10]: 2% | Population Membrane Permeable-Phenotype (%) [10]: 5% | Population Mitochondria Different-Phenotype (%) [10]: 3% | Population Mitotic Cells (%) [10]: 90% | Population Normal (%) [10]: 97% | Population Pyknosed Nuclei (%) [10]: 13% | Population Tubulin-Different-Phenotype (%) [10]: 23% | Total Cell Count [10]: 621 | Population Apoptotic (%) [11]: 67% | Population Fragmented Nuclei (%) [11]: 15% | Population Healthy Nuclei (%) [11]: 51% | Population Hoechst High Intensity Objects (%) [11]: 12% | Population Membrane Permeable-Phenotype (%) [11]: 10% | Population Mitochondria Different-Phenotype (%) [11]: 60% | Population Mitotic Cells (%) [11]: 32% | Population Normal (%) [11]: 87% | Population Pyknosed Nuclei (%) [11]: 33% | Population Tubulin-Different-Phenotype (%) [11]: 55% | Total Cell Count [11]: 278 | Population Apoptotic (%) [12]: 28% | Population Fragmented Nuclei (%) [12]: 7% | Population Healthy Nuclei (%) [12]: 74% | Population Hoechst High Intensity Objects (%) [12]: 5% | Population Membrane Permeable-Phenotype (%) [12]: 9% | Population Mitochondria Different-Phenotype (%) [12]: 22% | Population Mitotic Cells (%) [12]: 71% | Population Normal (%) [12]: 94% | Population Pyknosed Nuclei (%) [12]: 18% | Population Tubulin-Different-Phenotype (%) [12]: 52% | Total Cell Count [12]: 330

CNC(=O)c1cc(Oc2ccc(NC(=O)Nc3cc(C(C)(C)C)nn3-c3ccc4ncccc4c3)c(F)c2)ccn1 [REBASTINIB]
Population Apoptotic (%) [1]: 22% | Population Fragmented Nuclei (%) [1]: 22% | Population Healthy Nuclei (%) [1]: 66% | Population Hoechst High Intensity Objects (%) [1]: 15% | Population Membrane Permeable-Phenotype (%) [1]: 11% | Population Mitochondria Different-Phenotype (%) [1]: 4% | Population Mitotic Cells (%) [1]: 77% | Population Normal (%) [1]: 84% | Population Pyknosed Nuclei (%) [1]: 10% | Population Tubulin-Different-Phenotype (%) [1]: 3% | Total Cell Count [1]: 638 | Population Apoptotic (%) [2]: 11% | Population Fragmented Nuclei (%) [2]: 11% | Population Healthy Nuclei (%) [2]: 85% | Population Hoechst High Intensity Objects (%) [2]: 4% | Population Membrane Permeable-Phenotype (%) [2]: 7% | Population Mitochondria Different-Phenotype (%) [2]: 3% | Population Mitotic Cells (%) [2]: 88% | Population Normal (%) [2]: 95% | Population Pyknosed Nuclei (%) [2]: 3% | Population Tubulin-Different-Phenotype (%) [2]: 6% | Total Cell Count [2]: 1893 | Population Apoptotic (%) [3]: 29% | Population Fragmented Nuclei (%) [3]: 11% | Population Healthy Nuclei (%) [3]: 41% | Population Hoechst High Intensity Objects (%) [3]: 16% | Population Membrane Permeable-Phenotype (%) [3]: 13% | Population Mitochondria Different-Phenotype (%) [3]: 34% | Population Mitotic Cells (%) [3]: 70% | Population Normal (%) [3]: 83% | Population Pyknosed Nuclei (%) [3]: 46% | Population Tubulin-Different-Phenotype (%) [3]: 88% | Total Cell Count [3]: 515 | Population Apoptotic (%) [4]: 35% | Population Fragmented Nuclei (%) [4]: 3% | Population Healthy Nuclei (%) [4]: 78% | Population Hoechst High Intensity Objects (%) [4]: 6% | Population Membrane Permeable-Phenotype (%) [4]: 9% | Population Mitochondria Different-Phenotype (%) [4]: 55% | Population Mitotic Cells (%) [4]: 64% | Population Normal (%) [4]: 93% | Population Pyknosed Nuclei (%) [4]: 18% | Population Tubulin-Different-Phenotype (%) [4]: 97% | Total Cell Count [4]: 672 | Population Apoptotic (%) [5]: 13% | Population Fragmented Nuclei (%) [5]: 19% | Population Healthy Nuclei (%) [5]: 74% | Population Hoechst High Intensity Objects (%) [5]: 12% | Population Membrane Permeable-Phenotype (%) [5]: 23% | Population Mitochondria Different-Phenotype (%) [5]: 2% | Population Mitotic Cells (%) [5]: 86% | Population Normal (%) [5]: 87% | Population Pyknosed Nuclei (%) [5]: 5% | Population Tubulin-Different-Phenotype (%) [5]: 3% | Total Cell Count [5]: 727 | Population Apoptotic (%) [6]: 3% | Population Fragmented Nuclei (%) [6]: 28% | Population Healthy Nuclei (%) [6]: 69% | Population Hoechst High Intensity Objects (%) [6]: 8% | Population Membrane Permeable-Phenotype (%) [6]: 9% | Population Mitochondria Different-Phenotype (%) [6]: 0% | Population Mitotic Cells (%) [6]: 96% | Population Normal (%) [6]: 91% | Population Pyknosed Nuclei (%) [6]: 1% | Population Tubulin-Different-Phenotype (%) [6]: 7% | Total Cell Count [6]: 2966 | Population Apoptotic (%) [7]: 46% | Population Fragmented Nuclei (%) [7]: 14% | Population Healthy Nuclei (%) [7]: 44% | Population Hoechst High Intensity Objects (%) [7]: 15% | Population Membrane Permeable-Phenotype (%) [7]: 8% | Population Mitochondria Different-Phenotype (%) [7]: 58% | Population Mitotic Cells (%) [7]: 53% | Population Normal (%) [7]: 84% | Population Pyknosed Nuclei (%) [7]: 40% | Population Tubulin-Different-Phenotype (%) [7]: 92% | Total Cell Count [7]: 485 | Population Apoptotic (%) [8]: 43% | Population Fragmented Nuclei (%) [8]: 3% | Population Healthy Nuclei (%) [8]: 81% | Population Hoechst High Intensity Objects (%) [8]: 5% | Population Membrane Permeable-Phenotype (%) [8]: 7% | Population Mitochondria Different-Phenotype (%) [8]: 63% | Population Mitotic Cells (%) [8]: 56% | Population Normal (%) [8]: 94% | Population Pyknosed Nuclei (%) [8]: 15% | Population Tubulin-Different-Phenotype (%) [8]: 98% | Total Cell Count [8]: 674
